# Reference: ChEMBL document CHEMBL4334479, “Trichocadinins B-G: Antimicrobial Cadinane Sesquiterpenes from Trichoderma virens QA-8, an Endophytic Fungus Obtained from the Medicinal Plant Artemisia argyi” (2019)
# Calls of active or inactive are those of the source. No cut-off for these calls is given here.
# Legend:
# Assay type in all cases: functional
# Escherichia coli = experiment: Antibacterial activity against Escherichia coli EMBLC 1 by microplate XTT assay
# Procedure, shortened: (§1)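 Bacterial strains tested in a microplate assay with chloramphenicol as the positive control. Activity is reported as MIC in μg/mL.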
# Aeromonas hydrophila = experiment: Antibacterial activity against Aeromonas hydrophila QDIO 1 by microplate XTT assay; procedure, shortened: as §1
# Edwardsiella tarda = experiment: Antibacterial activity against Edwardsiella tarda QDIO 2 by microplate XTT assay; procedure, shortened: as §1
# Bipolaris sorokiniana = experiment: Antifungal activity against Bipolaris sorokiniana QDAU 7 by microplate XTT assay
# Procedure, shortened: (§2)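 Plant-pathogenic fungi, provided by Qingdao Agricultural University, were tested in a microplate assay with amphotericin B as the positive control.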
# Micrococcus luteus = experiment: Antibacterial activity against Micrococcus luteus QDIO 3 by microplate XTT assay; procedure, shortened: as §1
# Pseudomonas aeruginosa = experiment: Antibacterial activity against Pseudomonas aeruginosa QDIO 4 by microplate XTT assay; procedure, shortened: as §1
# Alternaria solani = experiment: Antifungal activity against Alternaria solani QDAU 14 by microplate XTT assay; procedure, shortened: as §2
# Vibrio anguillarum = experiment: Antibacterial activity against Vibrio anguillarum QDIO 6 by microplate XTT assay; procedure, shortened: as §1
# Vibrio harveyi = experiment: Antibacterial activity against Vibrio harveyi QDIO 7 by microplate XTT assay; procedure, shortened: as §1
# Vibrio parahaemolyticus = experiment: Antibacterial activity against Vibrio parahaemolyticus QDIO 8 by microplate XTT assay; procedure, shortened: as §1
# Vibrio vulnificus = experiment: Antibacterial activity against Vibrio vulnificus QDIO 9 by microplate XTT assay; procedure, shortened: as §1
# [1] = system: Ceratobasidium cornigerum; experiment: Antifungal activity against Ceratobasidium cornigerum QDAU 8 by microplate XTT assay; procedure, shortened: as §2
# [2] = system: Colletotrichum gloeosporioides; experiment: Antifungal activity against Colletotrichum gloeosporioides Penz-QDAU 9 by microplate XTT assay; procedure, shortened: as §2
# Fusarium graminearum = experiment: Antifungal activity against Fusarium graminearum QDAU 10 by microplate XTT assay
# Procedure, shortened: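 Plant-pathogenic fungal strain supplied by Qingdao Agricultural University; MIC determined by microplate assay with amphotericin B as positive control.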
# [3] = system: Fusarium oxysporum f. sp. cucumerinum; experiment: Antifungal activity against Fusarium oxysporum f.sp.cucumerinum QDAU 16 by microplate XTT assay; procedure, shortened: as §2
# [4] = system: Fusarium oxysporum f. sp. momordicae; experiment: (§3) Antifungal activity against Fusarium oxysporum f.sp.momordicae QDAU 17 by microplate XTT assay; procedure, shortened: as §2
# [5] = system: Fusarium oxysporum f. sp. radicis-lycopersici; experiment: (§4) Antifungal activity against Fusarium oxysporum f.sp. radicis-lycopersici QDAU 5 by microplate XTT assay; procedure, shortened: as §2
# Fusarium solani = experiment: Antifungal activity against Fusarium solani QDAU 15 by microplate XTT assay; procedure, shortened: as §2
# [6] = system: Colletotrichum gloeosporioides; experiment: Antifungal activity against Glomerella cingulata QDAU 2 by microplate XTT assay; procedure, shortened: as §2
# Bipolaris maydis = experiment: Antifungal activity against Helminthosporium maydis QDAU 18 by microplate XTT assay; procedure, shortened: as §2
# Penicillium digitatum = experiment: Antifungal activity against Penicillium digitatum QDAU 11 by microplate XTT assay; procedure, shortened: as §2
# [7] = system: Botryosphaeria berengeriana; experiment: Antifungal activity against Physalospora pyricola Nose QDAU 12 by microplate XTT assay; procedure, shortened: as §2
# Cytospora mali = experiment: Antifungal activity against Valsa mali QDAU 13 by microplate XTT assay; procedure, shortened: as §2
# [8] = as §4; procedure, shortened: as §2
# [9] = as §3; procedure, shortened: as §2
Compound,MIC (Escherichia coli),MIC (Aeromonas hydrophila),MIC (Edwardsiella tarda),MIC (Bipolaris sorokiniana),MIC (Micrococcus luteus),MIC (Pseudomonas aeruginosa),MIC (Alternaria solani),MIC (Vibrio anguillarum),MIC (Vibrio harveyi),MIC (Vibrio parahaemolyticus),MIC (Vibrio vulnificus),MIC [1],MIC [2],MIC (Fusarium graminearum),MIC [3] [µg/mL],MIC (Fusarium solani),MIC [6],MIC (Bipolaris maydis),MIC (Penicillium digitatum),MIC [7],other results
CC(C)[C@H]1CC[C@@H](C)[C@]2(O)CCC(C(=O)O)=C[C@H]12,inactive,inactive,inactive,inactive,inactive,inactive,inactive,inactive,inactive,inactive,inactive,inactive,inactive,inactive,32,inactive,inactive,16 µg/mL,inactive,inactive,MIC [4]: inactive; MIC [5]: inactive; MIC (Cytospora mali): inactive
CC(C)[C@H]1CCC(=O)c2cc(O)c(C(=O)O)cc21,inactive,inactive,1 µg/mL,inactive,inactive,inactive,inactive,2 µg/mL,inactive,inactive,inactive,inactive,inactive,inactive,64,inactive,inactive,inactive,inactive,4 µg/mL,MIC [4]: inactive; MIC [5]: inactive; MIC (Cytospora mali): inactive
C=C1CC[C@H](C(C)C)[C@@H]2C=C(C(=O)O)CC[C@H]12,8 µg/mL,8 µg/mL,inactive,inactive,32 µg/mL,4 µg/mL,inactive,inactive,2 µg/mL,8 µg/mL,64 µg/mL,inactive,inactive,inactive,16,inactive,1 µg/mL,inactive,inactive,8 µg/mL,MIC [4]: inactive; MIC [8]: 64 µg/mL; MIC (Cytospora mali): 32 µg/mL
C[C@@H]1[C@H](O)[C@@H](C)/C=C/C=C/C=C/C=C/C=C/C=C/C=C/[C@H](O[C@@H]2O[C@H](C)[C@@H](O)[C@H](N)[C@@H]2O)C[C@@H]2O[C@](O)(C[C@@H](O)C[C@@H](O)[C@H](O)CC[C@@H](O)C[C@@H](O)CC(=O)O[C@H]1C)C[C@H](O)[C@H]2C(=O)O [AMPHOTERICIN B],–,–,–,0.5 µg/mL,–,–,2 µg/mL,–,–,–,–,8 µg/mL,0.5 µg/mL,2 µg/mL,0.5,4 µg/mL,0.5 µg/mL,2 µg/mL,2 µg/mL,2 µg/mL,MIC [9]: 1 µg/mL; MIC [8]: 2 µg/mL; MIC (Cytospora mali): 8 µg/mL
O=C(N[C@H](CO)[C@H](O)c1ccc([N+](=O)[O-])cc1)C(Cl)Cl [CHLORAMPHENICOL],2 µg/mL,4 µg/mL,0.5 µg/mL,–,4 µg/mL,2 µg/mL,–,1 µg/mL,1 µg/mL,4 µg/mL,1 µg/mL,–,–,–,–,–,–,–,–,–,–
C[C@H](CO)[C@H]1CCc2coc3cc(C(=O)O)cc1c23,16 µg/mL,64 µg/mL,inactive,8 µg/mL,inactive,8 µg/mL,32 µg/mL,inactive,16 µg/mL,32 µg/mL,inactive,inactive,inactive,inactive,2,32 µg/mL,4 µg/mL,inactive,8 µg/mL,4 µg/mL,MIC [4]: inactive; MIC [5]: inactive; MIC (Cytospora mali): inactive
CC(C)[C@H]1CCc2coc3cc(C(=O)O)cc1c23,8 µg/mL,8 µg/mL,inactive,1 µg/mL,32 µg/mL,8 µg/mL,4 µg/mL,inactive,8 µg/mL,4 µg/mL,64 µg/mL,16 µg/mL,8 µg/mL,8 µg/mL,1,4 µg/mL,1 µg/mL,inactive,8 µg/mL,4 µg/mL,MIC [9]: 2 µg/mL; MIC [8]: 64 µg/mL; MIC (Cytospora mali): 16 µg/mL
C=C1CC[C@H](C(C)C)[C@H]2C=C(C(=O)O)C[C@@H](O)[C@H]12,inactive,inactive,inactive,inactive,inactive,inactive,inactive,inactive,inactive,inactive,inactive,inactive,inactive,inactive,32,inactive,inactive,inactive,16 µg/mL,1 µg/mL,MIC [4]: inactive; MIC [8]: 64 µg/mL; MIC (Cytospora mali): inactive
